Experimental data taken from ChEMBL document CHEMBL4145448, “Broad activity of diphenyleneiodonium analogues against Mycobacterium tuberculosis, malaria parasites and bacterial pathogens” (Eur J Med Chem, 2018).

What was measured:
Plasmodium falciparum [1] = test: Growth inhibition of CQ-sensitive GFP-fused Plasmodium falciparum D10 after 90 hrs by ethidium bromide staining based flow cytometry; assay type: functional, organism-based; details: D10, 90 h
Procedure, shortened: (§1)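 Parasites cultured in human O+ erythrocytes in RPMI-HEPES pH 7.4 with hypoxanthine, NaHCO3, gentamicin and 0.5% Albumax II under 1% O2/4% CO2 at 37 °C. Synchronised to rings with heparin plus sorbitol. Set up at 1% parasitaemia and 1% haematocrit with 10x compound added. Cultured 90 h to next-cycle trophozoites. Stained with 10 µg/mL ethidium bromide for 1 h, washed, parasitaemia counted by flow cytometry with GFP gating.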

Pseudomonas aeruginosa [2] = test: Antibacterial activity against Pseudomonas aeruginosa isolate 19147nm after 18 hrs by broth microdilution method; assay type: functional
Procedure, shortened: (§2)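 Broth microdilution per CLSI in cation-adjusted Mueller-Hinton broth. 100 µL inoculum (~10^6 cfu/mL in CaMHB) mixed with 100 µL CaMHB containing compound, 0 to 128 µM. Incubated 18 h at 37 °C. MIC taken as the lowest concentration with no visible growth. Polymyxin B served as positive control. Isolates were stored at -80 °C in tryptone soy broth with 20% glycerol.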

Pseudomonas aeruginosa [3] = test: Antibacterial activity against Pseudomonas aeruginosa isolate 18878B klon 1 after 18 hrs by broth microdilution method; assay type: functional; details: isolate 18878B klon 1, 18 h; procedure, shortened: as §2
Acinetobacter baumannii [4] = test: Antibacterial activity against Acinetobacter baumannii ATCC 19606 after 18 hrs by broth microdilution method; assay type: functional; details: ATCC 19606 = CIP 70.34 = JCM 6841, 18 h; procedure, shortened: as §2
Acinetobacter baumannii [5] = test: Antibacterial activity against Acinetobacter baumannii isolate 246-01-C after 18 hrs by broth microdilution method; assay type: functional; procedure, shortened: as §2
Acinetobacter baumannii [6] = test: Antibacterial activity against Acinetobacter baumannii ATCC 17978 after 18 hrs by broth microdilution method; assay type: functional; details: ATCC 17978, 18 h; procedure, shortened: as §2
Klebsiella pneumoniae [7] = test: Antibacterial activity against Klebsiella pneumoniae isolate 1 after 18 hrs by broth microdilution method; assay type: functional; details: isolate 1, 18 h; procedure, shortened: as §2
Klebsiella pneumoniae [8] = test: Antibacterial activity against Klebsiella pneumoniae isolate 224-11-C after 18 hrs by broth microdilution method; assay type: functional; procedure, shortened: as §2
Klebsiella pneumoniae [9] = test: Antibacterial activity against Klebsiella pneumoniae isolate 248-33-D after 18 hrs by broth microdilution method; assay type: functional; procedure, shortened: as §2
Escherichia coli [10] = test: Antibacterial activity against Escherichia coli N2381 after 18 hrs by broth microdilution method; assay type: functional; details: N2381, 18 h; procedure, shortened: as §2
Escherichia coli [11] = test: Antibacterial activity against Escherichia coli N4149 after 18 hrs by broth microdilution method; assay type: functional; details: N4149, 18 h; procedure, shortened: as §2
[12] = Selectivity index, ratio of CC50 for human HepG2 cells in presence of 1% FBS to MIC for Pseudomonas aeruginosa ATCC 27853; assay type: toxicity; details: read-out: Selectivity Index
Procedure, shortened: (§3)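 Selectivity index is CC50 (1% FBS) divided by MIC. […] They then got compound at 300 to 0.14 µM (3-fold steps) for 24 h at 37 °C, 5% CO2. Resazurin (10 µM, 2 h) was read at ex/em 560/590 in duplicate wells. For MIC, CLSI broth microdilution was run in CaMHB with ~10^6 cfu/mL inoculum and 0–128 µM compound.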

[13] = Selectivity index, ratio of CC50 for human HepG2 cells in presence of 1% FBS to MIC for Pseudomonas aeruginosa isolate 19147nm; assay type: toxicity; details: read-out: Selectivity Index; procedure, shortened: as §3
[14] = Selectivity index, ratio of CC50 for human HepG2 cells in presence of 1% FBS to MIC for Pseudomonas aeruginosa isolate 18878B klon 1; assay type: toxicity; details: read-out: Selectivity Index; procedure, shortened: as §3
[15] = Selectivity index, ratio of CC50 for human HepG2 cells in presence of 1% FBS to MIC for Acinetobacter baumannii ATCC 19606; assay type: toxicity; details: read-out: Selectivity Index
[16] = Selectivity index, ratio of CC50 for human HepG2 cells in presence of 1% FBS to MIC for Acinetobacter baumannii ATCC 19606 col10; assay type: toxicity; details: read-out: Selectivity Index
[17] = Selectivity index, ratio of CC50 for human HepG2 cells in presence of 1% FBS to MIC for Acinetobacter baumannii ATCC 17978 col10; assay type: toxicity; details: read-out: Selectivity Index
[18] = Selectivity index, ratio of CC50 for human HepG2 cells in presence of 1% FBS to MIC for Klebsiella pneumoniae isolate 1; assay type: toxicity; details: read-out: Selectivity Index
[19] = Selectivity index, ratio of CC50 for human HepG2 cells in presence of 1% FBS to MIC for Klebsiella pneumoniae isolate 224-11-C; assay type: toxicity; details: read-out: Selectivity Index
[20] = Selectivity index, ratio of CC50 for human HepG2 cells in presence of 1% FBS to MIC for vancomycin-intermediate Staphylococcus aureus ATCC 700698; assay type: toxicity; details: read-out: Selectivity Index; procedure, shortened: as §3
[21] = Selectivity index, ratio of CC50 for human HepG2 cells in presence of 1% FBS to MIC for vancomycin-resistant Staphylococcus aureus ATCC 700699; assay type: toxicity; details: read-out: Selectivity Index; procedure, shortened: as §3
Plasmodium knowlesi [22] = test: microbe, parasite or virus in culture; details: YH1, 90 h
Plasmodium falciparum [23] = test: microbe, parasite or virus in culture; details: CS2, 90 h
[24] = Stability in cation-adjusted Mueller-Hinton broth at 37 degC after 1 day by LC-MS analysis; assay type: physicochemical; details: 24 h
Procedure, shortened: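 Compound was incubated under bacterial assay conditions: CaMHB, 37 °C, polypropylene microtitre wells. The species present were analysed by LCMS the next day.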

Plasmodium falciparum [25] = test: Growth inhibition of […] GFP-fused Plasmodium falciparum D10 after 90 hrs by ethidium bromide staining based flow cytometry; assay type: functional, organism-based; details: D10, 90 h; procedure, shortened: as §1
[26] = Selectivity index, ratio of CC50 for human HepG2 cells in presence of 1% FBS to IC50 for drug-resistant GFP-fused Plasmodium falciparum D10; assay type: toxicity; details: read-out: Ratio IC50
Plasmodium knowlesi [27] = test: Growth inhibition of Plasmodium knowlesi YH1 after 50 hrs by ethidium bromide staining based flow cytometry; assay type: functional, organism-based; details: YH1, 50 h
Procedure, shortened: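 P. knowlesi YH1 cultured in human O+ erythrocytes in RPMI-HEPES with 0.5% Albumax II under 1% O2/4% CO2. Ring-synchronised parasites set up at 1% parasitaemia and 1% haematocrit with compound. Cultured 50 h to late trophozoites of the next cycle. Stained 1 h with 10 µg/mL ethidium bromide and parasitaemia counted by flow cytometry.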

[28] = Selectivity index, ratio of CC50 for human HepG2 cells in presence of 1% FBS to IC50 for Plasmodium knowlesi YH1; assay type: toxicity; details: read-out: Ratio IC50

Structure (SMILES) | IC50 (Plasmodium falciparum [1]) [nM] | MIC (Pseudomonas aeruginosa [2]) [µM] | MIC (Pseudomonas aeruginosa [3]) [µM] | MIC (Acinetobacter baumannii [4]) [µM] | MIC (Acinetobacter baumannii [5]) [µM] | MIC (Acinetobacter baumannii [6]) [µM] | MIC (Klebsiella pneumoniae [7]) [µM] | MIC (Klebsiella pneumoniae [8]) [µM] | MIC (Klebsiella pneumoniae [9]) [µM] | MIC (Escherichia coli [10]) [µM] | MIC (Escherichia coli [11]) [µM] | selectivity ratio [12] | selectivity ratio [13] | selectivity ratio [14] | selectivity ratio [15] | selectivity ratio [16] | selectivity ratio [17] | selectivity ratio [18] | selectivity ratio [19] | selectivity ratio [20] | also measured
c1ccc2c(c1)[I+]c1ccccc1-2 | 130 | 2.3 | 4.7 | 9.3 | 4.7 | 2.3 | 75 | 75 | 37 | 37 | 37 | 0.39 | 13 | 6.3 | 3.1 | 6.3 | 50 | 0.78 | 0.78 | 1.6 | selectivity ratio [21]: 1.6; IC50 (Plasmodium knowlesi [22]): 740 nM; IC50 (Plasmodium falciparum [23]): 40 nM
Cc1ccc2c(c1)[I+]c1ccccc1-2.O=S(=O)([O-])C(F)(F)F | 230 | 4.5 | 4.5 | 9.1 | 18 | 4.5 | 72 | 72 | 72 | 72 | 72 | 0.05 | 0.81 | 0.81 | 0.41 | 0.81 | 3.2 | 0.05 | 0.05 | 0.41 | selectivity ratio [21]: 0.398; Stability [24]: Stable
Clc1cccc2c1-c1ccccc1[I+]2 | 50 | < 0.27 | < 0.27 | < 0.27 | < 0.27 | < 0.27 | 8.6 | 8.6 | 8.6 | 0.54 | 0.54 | < 2.4 | < 2.4 | < 2.4 | < 2.4 | < 2.4 | < 2.4 | 0.08 | 0.08 | 0.29 | IC50 (Plasmodium falciparum [25]): 70 nM; selectivity ratio [21]: 0.61; selectivity ratio [26]: 8.9; IC50 (Plasmodium knowlesi [27]): 80 nM; selectivity ratio [28]: 8.5
Fc1cccc2c1-c1ccccc1[I+]2 | 50 | < 0.28 | < 0.28 | 0.56 | < 0.28 | 0.56 | 9 | 9 | 9 | 1.1 | 1.1 | 2.1 | < 16 | < 16 | 8.2 | 8.2 | < 16 | 0.51 | 0.51 | 2.1 | IC50 (Plasmodium falciparum [25]): 80 nM; selectivity ratio [21]: 2.1; selectivity ratio [26]: 61; IC50 (Plasmodium knowlesi [27]): 80 nM; selectivity ratio [28]: 59
N#Cc1ccc2c(c1)-c1ccccc1[I+]2 | 40 | 4.4 | 8.8 | 18 | 18 | 4.4 | > 71 | > 71 | 71 | 71 | > 71 | 0.32 | 5.1 | 2.5 | 0.13 | 10 | 10 | > 0.32 | > 0.32 | 2.5 | IC50 (Plasmodium falciparum [25]): 90 nM; selectivity ratio [21]: 2.5; selectivity ratio [26]: 256; IC50 (Plasmodium knowlesi [27]): 110 nM; selectivity ratio [28]: 232
